Data: ChEMBL document CHEMBL2375213, “Synthesis and anticancer activity of novel spiro-isoxazoline and spiro-isoxazolidine derivatives of α-santonin” (Eur J Med Chem, 2013)

Experiments:
[1] = test system: PC-3; test: Cell cycle arrest in human PC3 cells assessed as accumulation at S phase at 1 uM after 24 hrs by propidium iodide staining-based FACS flow cytometric analysis (reference value: 8.5%); type: functional
Method in brief: (§1)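 PC-3 cells (1×10^6/well) exposed 24 h to test agent at 1, 5 or 10 μM. Cells washed twice in ice-cold PBS, fixed in 70% ethanol for 30 min, then treated with RNase A (0.1 mg/mL, 37 °C, 30 min). Propidium iodide staining 30 min on ice in the dark. DNA content read by flow cytometry with 488 nm excitation and doublet discrimination, 10,000 events.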

[2] = test system: PC-3; test: Cell cycle arrest in human PC3 cells assessed as accumulation at S phase at 10 uM after 24 hrs by propidium iodide staining-based FACS flow cytometric analysis (reference value: 8.5%); type: functional; method in brief: as §1
[3] = test system: PC-3; test: Cell cycle arrest in human PC3 cells assessed as accumulation at M phase at 5 uM after 24 hrs by propidium iodide staining-based FACS flow cytometric analysis (reference value: 3%); type: functional; method in brief: as §1
[4] = molecular target: Transcription factor p65 (Homo sapiens) (UniProt Q04206); test: Inhibition of NFkappaB p65 in nuclear extract of human PC3 cells assessed as reduction in binding to consensus DNA sequence at 5 uM after 24 hrs relative to control; type: cell-based; conditions: PC-3
Method in brief: (§2)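 PC-3 cells (5×10^6) treated 24 h at varied concentrations. Nuclear extract made by hypotonic lysis (HEPES/KOH pH 7.9) followed by high-salt extraction. Nuclear protein (20 µg) incubated overnight at 4 °C in wells carrying immobilized NF-κB DNA consensus element, then anti-p65 primary antibody 1 h and HRP secondary 1 h. Substrate 30 min, OD 450 nm, normalized to untreated control = 100%.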

[5] = test system: MCF7; test: Antiproliferative activity against human MCF7 cells after 48 hrs by sulforhodamine B assay; type: functional, cell-based; conditions: MCF7, 48 h
[6] = test system: HEp-2; test: Antiproliferative activity against human Hep2 cells after 48 hrs by sulforhodamine B assay; type: functional, cell-based; conditions: HEp-2, 48 h
[7] = test system: PC-3; test: Cell cycle arrest in human PC3 cells assessed as accumulation at G0/G1 phase at 5 uM after 24 hrs by propidium iodide staining-based FACS flow cytometric analysis (reference value: 68.2%); type: functional; method in brief: as §1
[8] = test system: PC-3; test: Cell cycle arrest in human PC3 cells assessed as accumulation at G0/G1 phase at 1 uM after 24 hrs by propidium iodide staining-based FACS flow cytometric analysis (reference value: 68.2%); type: functional; method in brief: as §1
[9] = test system: PC-3; test: Cell cycle arrest in human PC3 cells assessed as accumulation at G0/G1 phase at 10 uM after 24 hrs by propidium iodide staining-based FACS flow cytometric analysis (reference value: 68.2%); type: functional; method in brief: as §1
[10] = test system: HCT-116; test: Antiproliferative activity against human HCT116 cells after 48 hrs by sulforhodamine B assay; type: functional, cell-based; conditions: HCT-116, 48 h
[11] = test system: PC-3; test: Cell cycle arrest in human PC3 cells assessed as accumulation at subG1 phase at 1 uM after 24 hrs by propidium iodide staining-based FACS flow cytometric analysis (reference value: 13.1%); type: functional; method in brief: as §1
[12] = test system: PC-3; test: Antiproliferative activity against human PC3 cells after 48 hrs by sulforhodamine B assay; type: functional, cell-based; conditions: PC-3, 48 h
[13] = test system: PC-3; test: Cell cycle arrest in human PC3 cells assessed as accumulation at subG1 phase after 24 hrs by propidium iodide staining-based FACS flow cytometric analysis; type: functional; method in brief: as §1
[14] = test system: PC-3; test: Cell cycle arrest in human PC3 cells assessed as accumulation at M phase at 10 uM after 24 hrs by propidium iodide staining-based FACS flow cytometric analysis (reference value: 3%); type: functional; method in brief: as §1
[15] = test system: A549; test: Antiproliferative activity against human A549 cells after 48 hrs by sulforhodamine B assay; type: functional, cell-based; conditions: A549, 48 h
[16] = test system: PC-3; test: Cell cycle arrest in human PC3 cells assessed as accumulation at subG1 phase at 5 uM after 24 hrs by propidium iodide staining-based FACS flow cytometric analysis (reference value: 13.1%); type: functional; method in brief: as §1
[17] = molecular target: Transcription factor p65 (Homo sapiens) (UniProt Q04206); test: Inhibition of NFkappaB p65 in nuclear extract of human PC3 cells assessed as reduction in binding to consensus DNA sequence at 1 uM after 24 hrs relative to control; type: cell-based; conditions: PC-3; method in brief: as §2
[18] = test system: THP-1; test: Antiproliferative activity against human THP1 cells after 48 hrs by sulforhodamine B assay; type: functional, cell-based; conditions: THP-1, 48 h
[19] = test system: PC-3; test: Cell cycle arrest in human PC3 cells assessed as accumulation at S phase at 5 uM after 24 hrs by propidium iodide staining-based FACS flow cytometric analysis (reference value: 8.5%); type: functional; method in brief: as §1
[20] = test system: PC-3; test: Cell cycle arrest in human PC3 cells assessed as accumulation at M phase at 1 uM after 24 hrs by propidium iodide staining-based FACS flow cytometric analysis (reference value: 3%); type: functional; method in brief: as §1
[21] = test system: PC-3; test: Cell cycle arrest in human PC3 cells assessed as accumulation at subG1 phase at 10 uM after 24 hrs by propidium iodide staining-based FACS flow cytometric analysis (reference value: 13.1%); type: functional; method in brief: as §1
[22] = molecular target: Transcription factor p65 (Homo sapiens) (UniProt Q04206); test: Inhibition of NFkappaB p65 in nuclear extract of human PC3 cells assessed as reduction in binding to DNA response element after 24 hrs; type: cell-based; conditions: PC-3; method in brief: as §2
[23] = molecular target: Transcription factor p65 (Homo sapiens) (UniProt Q04206); test: Inhibition of NFkappaB p65 in nuclear extract of human PC3 cells assessed as reduction in binding to consensus DNA sequence at 10 uM after 24 hrs relative to control; type: cell-based; conditions: PC-3; method in brief: as §2

Transcription factor p65 (Homo sapiens), sequence (Q04206 whole entry): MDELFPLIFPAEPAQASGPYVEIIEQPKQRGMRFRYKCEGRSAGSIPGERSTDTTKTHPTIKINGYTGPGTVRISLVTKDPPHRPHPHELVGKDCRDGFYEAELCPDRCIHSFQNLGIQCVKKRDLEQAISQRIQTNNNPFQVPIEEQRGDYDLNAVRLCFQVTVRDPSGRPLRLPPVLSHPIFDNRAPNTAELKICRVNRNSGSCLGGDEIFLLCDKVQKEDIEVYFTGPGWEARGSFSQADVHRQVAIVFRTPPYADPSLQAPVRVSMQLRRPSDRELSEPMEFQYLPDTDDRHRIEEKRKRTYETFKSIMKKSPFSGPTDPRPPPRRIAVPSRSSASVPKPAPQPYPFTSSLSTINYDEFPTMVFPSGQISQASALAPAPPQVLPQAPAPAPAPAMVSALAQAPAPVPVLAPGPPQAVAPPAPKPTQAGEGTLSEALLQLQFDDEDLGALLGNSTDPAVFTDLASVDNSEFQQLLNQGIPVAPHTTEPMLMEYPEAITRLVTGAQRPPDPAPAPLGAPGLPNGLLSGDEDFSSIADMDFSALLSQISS

Compound | Activity [1] [%] | Activity [2] [%] | Activity [3] [%] | IC50 [5] [µM] | IC50 [6] [µM] | Activity [7] [%] | Activity [8] [%] | Activity [9] [%] | IC50 [10] [µM] | Activity [11] [%] | IC50 [12] [µM] | Activity [13] | Activity [14] [%] | IC50 [15] [µM] | Activity [16] [%] | IC50 [18] [µM] | Activity [19] [%] | Activity [20] [%] | Activity [21] [%] | also measured
CC1=C2[C@H]3OC(=O)C4(C[C@@H](c5ccc(Br)cc5)N(c5ccccc5)O4)[C@@H]3CC[C@@]2(C)C=CC1=O (some centres not stated) | 6.2 | 0.4 | 1.2 | 0.3 | 65 | 43.5 | 60.9 | 3.1 | 37 | 25.6 | 0.01 | Dose-dependent effect | 0.4 | 31 | 39.7 | 0.5 | 4.5 | 2 | 67.9 | inhibition [4]: 43%; inhibition [17]: 20%; inhibition [22]: Dose-dependent effect; inhibition [23]: 57%
CC1=C2[C@H]3OC(=O)C4(C[C@H](c5ccc(Br)cc5)N(c5ccccc5)O4)[C@@H]3CC[C@@]2(C)C=CC1=O (some centres not stated) | 4.2 | 4.9 | 0.8 | 0.8 | 100 | 55.8 | 55.3 | 53.2 | 100 | 33.8 | 0.1 | Dose-dependent effect | 1.3 | 100 | 34.7 | 0.3 | 4.4 | 1.6 | 42.8 | –
